Shown are actives, neighbours in structure and some others; about 1.3% of the full set was active somewhere.
RAD54 inh: inhibitors of human RAD54 branch migration; RAD54 Holliday junction branch migration, FAM/BHQ fluorescence; inhibition, % at 10.4 µM; 0.14% of 360,000 active;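 active means mean normalized replicate activity at least 40 and at least half of replicates scoring 40 or more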;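 further: 0% = median of neutral control wells and 100% = median of positive control wells; inhibitors cause a drop in the FAM fluorescence signal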
Target sequence (Q92698 whole entry, looked up): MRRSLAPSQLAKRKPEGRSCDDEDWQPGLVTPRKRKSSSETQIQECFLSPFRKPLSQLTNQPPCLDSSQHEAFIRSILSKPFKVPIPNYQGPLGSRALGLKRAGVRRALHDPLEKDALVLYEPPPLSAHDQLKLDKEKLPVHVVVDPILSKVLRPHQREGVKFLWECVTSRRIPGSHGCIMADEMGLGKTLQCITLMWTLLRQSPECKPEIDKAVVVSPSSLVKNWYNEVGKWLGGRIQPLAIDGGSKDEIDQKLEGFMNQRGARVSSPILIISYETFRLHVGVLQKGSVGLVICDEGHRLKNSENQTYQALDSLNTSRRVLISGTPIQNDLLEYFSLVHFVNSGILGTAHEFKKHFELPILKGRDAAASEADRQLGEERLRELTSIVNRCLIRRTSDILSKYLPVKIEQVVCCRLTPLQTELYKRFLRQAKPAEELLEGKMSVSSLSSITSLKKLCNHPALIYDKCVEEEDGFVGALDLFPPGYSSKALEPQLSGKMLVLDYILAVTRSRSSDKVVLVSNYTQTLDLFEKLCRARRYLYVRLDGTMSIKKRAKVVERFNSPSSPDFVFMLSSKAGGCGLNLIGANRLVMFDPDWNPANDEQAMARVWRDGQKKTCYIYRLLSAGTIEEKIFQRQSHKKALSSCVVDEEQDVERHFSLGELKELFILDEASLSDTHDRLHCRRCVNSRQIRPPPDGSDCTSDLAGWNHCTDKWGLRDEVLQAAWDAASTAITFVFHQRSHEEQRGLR
PAX8 reporter: PAX8 transcriptional activity inhibition; 1.2% of 360,000 active; inhibition, % at 12.6 µM; AID 652154; RMG-I TPO-luciferase reporter, SteadyGlo, 24 h;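 active means mean replicate inhibition at least 60% with every replicate also reaching 60%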;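 further: luciferase light reporting Pax8 driven TPO promoter activity; plate controls were median of neutral control wells for no effect and mitoxantrone controls for full effect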
FN deposition inh: fibronectin deposition inhibition | AH1F fibroblasts, Alexa488-fibronectin deposition fluorescence, overnight | inhibition, % at 12.6 µM | 0.086% of 350,000 active;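 active means mean inhibition across replicates of 30% or more, regardless of how many single replicates reach that level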;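 further: positive control wells lacked labelled fibronectin entirely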
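Schedule: 1 h cell adhesion before compound, then overnight fibronectin incubation; test system: AH1F fibroblast monolayer depositing Alexa488-labelled fibronectin into matrix; quantity: 10000 AH1F cells per well; probe or stimulus: fluorescent fibronectin at 24 nM final; signal: fluorescence, ex 485 nm, em 525 nm; evaluation: percent inhibition as loss of matrix-bound fibronectin fluorescence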
RAD52 anneal inh: inhibitors of human RAD52 DNA annealing | P43351 | 0.46% of 360,000 active | recombinant RAD52 DNA annealing, FRET fluorescence | inhibition, % at 18.7 µM | AID 651710;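 active means every replicate showing at least 50% inhibition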
* = called active by the depositor; / = not tested or not shown.

SMILES	RAD54 inh	PAX8 reporter	FN deposition inh	RAD52 anneal inh
COc1cc(/C=C(\C#N)C(=O)N2CCOCC2)ccc1OCc1ccccc1	/	-87	5	-2
CO[C@H]1CN(C)C(=O)c2cc(NC(=O)Nc3ccc(Cl)cc3)ccc2OC[C@H](C)NC[C@@H]1C	6	/	3	21
CN(C)c1nc(C=C(C#N)C#N)c(Cl)n1-c1ccc(F)cc1	/	68*	2	-60
CC(C(=O)NCC1(c2ccccc2)CCOCC1)N1CCOCC1 (centres undefined)	/	-5	-1	6
CC(=O)OCC1=C(C(=O)O)N2C(=O)C(NC(=O)CCn3nc(C)c(Cl)c3C)C2SC1 (centres undefined)	/	16	33*	-19
O=C(NC[C@@H]1CC[C@@H]2[C@@H](CN2C(=O)NC2CCCC2)O1)c1ccc2c(c1)OCO2	/	/	/	112*
O=[N+]([O-])c1ccc(NC(=S)NCCc2ccc(F)cc2)cc1	/	81*	-1	-5
O=C(CCc1ccccc1)NC(c1cccs1)c1cc(Cl)c2cccnc2c1O (centres undefined)	/	78*	-6	-8
Cc1ccc(-n2c(C)nn(CCOc3ccccc3)c2=O)cc1	-5	-111	-2	4
Cc1[nH]c2ccccc2c1/C=C/C(=O)c1ccccc1	0	-9	/	/
Cc1ccc(C(=O)c2cc([N+](=O)[O-])ccc2N2CCCCC2)cc1	/	88*	3	/
C[C@@H]1[C@@H](Sc2ccccc2)CC(=O)O[C@@H]1c1ccc(-c2ccccc2)cc1	-2	24	2	-6
C[C@@H](O)Cc1cn(CC(=O)NCCCCCCCCCCC(=O)N2CCNCC2)nn1	8	-3	-17	20
COc1ccc(C(=O)NC(CC(C)C)C(=O)O)cc1 (centres undefined)	-3	-5	-3	5
CC(C)NC(=O)Nc1ccc2c(c1)C(=O)N([C@@H](C)CO)C[C@H](C)[C@@H](CN(C)S(=O)(=O)c1cn(C)cn1)O2	7	/	1	5
CCN=C1S/C(=C\c2cn(CC(=O)NCc3ccco3)c3ccccc23)C(=O)N1CC	/	78*	1	-85
COc1ccc(S(=O)(=O)Nc2ccc3c(c2)C(=O)N([C@@H](C)CO)C[C@@H](C)[C@@H](CN(C)S(=O)(=O)c2ccc(C)cc2)OCCCC[C@H](C)O3)cc1	-8	-1	-33	-22
COC/C=C/C1=CC2=CC(=O)C(C)(OC(=O)c3cnc4ccccc4n3)C(=O)C2=CN1Cc1ccccc1 (centres undefined)	-1	80*	-3	-12
O=C(c1c(F)c(F)c(F)c(F)c1F)N1CCN(c2cccc(C(F)(F)F)c2)CC1	-1	67*	-8	/
CNc1ccc(Br)cc(C(=O)/C=C/c2ccc(OC)cc2)c1=O	/	-4	/	/
Cc1ccc(S(=O)(=O)N(C)C[C@@H]2Oc3ccc(NC(=O)Nc4ccc(C(F)(F)F)cc4)cc3CC(=O)N([C@H](C)CO)C[C@@H]2C)cc1	18	97*	-45	15
NC(=O)c1ccsc1NC(=O)CCS(=O)(=O)c1ccc(Cl)cc1	-1	65*	-6	-4
CCN(CC)S(=O)(=O)c1ccc(N/N=C/c2cccnc2)nc1	-11	11	0	-6
COC(=O)C[C@@H]1CC[C@@H]2[C@H](COc3ccc(NC(=O)Cc4cccs4)cc3C(=O)N2C)O1	1	22	-5	4
Cc1ccc(S(=O)(=O)N(C)C[C@@H]2OCCCC[C@H](C)Oc3ccc(NC(=O)Nc4ccc(C(F)(F)F)cc4)cc3C(=O)N([C@@H](C)CO)C[C@@H]2C)cc1	-2	42	-10	-49
COc1ccc(C)cc1Nc1n[n+](-c2ccccc2)c(-c2cc(OC)c(OC)cc2Br)s1	-10	15	0	28
CCN1/C(=C\C(=S)Nc2ccccc2)Sc2ccccc21	-12	-71	-11	-12
